Assay results as given in ChEMBL document CHEMBL4028867, “Design, Synthesis, and Characterization of N-Oxide-Containing Heterocycles with in Vivo Sterilizing Antitubercular Activity” (J Med Chem, 2017).
In brackets after ≈: the same amount, converted by molar mass. Activity calls are given as the source filed them. The rule behind the calls is not given here.

How the values were obtained:
[1] = tested on: Mycobacterium tuberculosis; experiment: Antitubercular activity against replicating stage Mycobacterium tuberculosis H37Rv ATCC 27294 after 7 days by Resazurin microtiter assay; type: functional; settings: H37Rv ATCC 27294, 168 h
[2] = tested on: MRC5; experiment: Cytotoxicity against human MRC5 cells assessed as reduction in cell viability after 24 hrs by fluorescence assay; type: cell-based; settings: MRC5, 24 h
Summary of the method: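 MRC-5 human lung fibroblasts; cytotoxicity reported as IC50.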

[3] = Selectivity index, ratio of IC50 for human MRC5 cells to IC50 for replicating stage Mycobacterium tuberculosis H37Rv ATCC 27294; type: toxicity; settings: read-out: Selectivity Index
[4] = n-Octanol/water partition coefficient, log P of the compound by HPLC analysis; type: physicochemical
Summary of the method: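 Log P from n-octanol/water partition coefficient determined by HPLC method.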

[5] = tested on: Mycobacterium tuberculosis; experiment: Antitubercular activity against dormant stage Mycobacterium tuberculosis H37Rv ATCC 27294 incubated for 10 days in anaerobic condition followed by incubation for 28 hrs in ambient gaseous condition measured after day 11 by two fold serial dilution assay; type: functional
[6] = tested on: Staphylococcus aureus; experiment: Antimicrobial activity against Staphylococcus aureus ATCC 29213 at 200 uM incubated for 16 hrs; type: functional
[7] = tested on: Escherichia coli; experiment: Antimicrobial activity against Escherichia coli ATCC 25922 at 200 uM incubated for 16 hrs; type: functional
[8] = tested on: Candida albicans; experiment: Antimicrobial activity against Candida albicans ATCC 10231 at 200 uM incubated for 48 hrs; type: functional
[9] = tested on: Mycobacterium tuberculosis; experiment: Antitubercular activity against Mycobacterium tuberculosis H37Rv ATCC 27294 under normal pH 6.8 condition; type: functional
[10] = tested on: Mycobacterium tuberculosis; experiment: Growth inhibition of Mycobacterium tuberculosis H37Rv exposed to plasma from BALB/c mouse treated with 20 mg/kg, po administered through microemulsion vehicle as single oral dose per gavage after 4 hrs by Resazurin microtiter assay; type: functional; settings: read-out: GI
Summary of the method: (§1)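 The microemulsion was 10% cholesterol, 10% phosphatidylcholine/sodium oleate/polyoxyl 40 hydrogenated castor oil (3:6:8) and 80% phosphate buffer pH 7.4. Plasma taken at 0.3, 1, 2 or 4 h was tested by REMA for % Mtb growth inhibition, and plasma level was estimated against the in-vitro REMA MIC.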

[11] = tested on: Mycobacterium tuberculosis; experiment: Growth inhibition of Mycobacterium tuberculosis H37Rv exposed to plasma from BALB/c mouse treated with 20 mg/kg, po administered through microemulsion vehicle as single oral dose per gavage after 2 hrs by Resazurin microtiter assay; type: functional; settings: read-out: GI; summary of the method: as §1
[12] = tested on: Mycobacterium tuberculosis; experiment: Growth inhibition of Mycobacterium tuberculosis H37Rv exposed to plasma from BALB/c mouse treated with 20 mg/kg, po administered through microemulsion vehicle as single oral dose per gavage after 1 hr by Resazurin microtiter assay; type: functional; settings: read-out: GI; summary of the method: as §1
[13] = tested on: Mycobacterium tuberculosis; experiment: Growth inhibition of Mycobacterium tuberculosis H37Rv exposed to plasma from BALB/c mouse treated with 20 mg/kg, po administered through microemulsion vehicle as single oral dose per gavage after 0.3 hrs by Resazurin microtiter assay; type: functional; settings: read-out: GI; summary of the method: as §1
[14] = tested on: Mycobacterium tuberculosis; experiment: Antitubercular activity against Mycobacterium tuberculosis H37Rv ATCC 27294 under acidic pH 6 condition; type: functional
[15] = tested on: Mycobacterium tuberculosis; experiment: Growth inhibition of Mycobacterium tuberculosis H37Rv exposed to plasma from BALB/c mouse treated with 20 mg/kg, po administered through carboxymethylcellulose vehicle as single oral dose per gavage after 0.3 hrs by Resazurin microtiter assay; type: functional; settings: read-out: GI; summary of the method: as §1
[16] = tested on: Mycobacterium tuberculosis; experiment: Growth inhibition of Mycobacterium tuberculosis H37Rv exposed to plasma from BALB/c mouse treated with 20 mg/kg, po administered through carboxymethylcellulose vehicle as single oral dose per gavage after 1 hr by Resazurin microtiter assay; type: functional; settings: read-out: GI; summary of the method: as §1
[17] = tested on: Mycobacterium tuberculosis; experiment: Growth inhibition of Mycobacterium tuberculosis H37Rv exposed to plasma from BALB/c mouse treated with 20 mg/kg, po administered through carboxymethylcellulose vehicle as single oral dose per gavage after 2 hrs by Resazurin microtiter assay; type: functional; settings: read-out: GI; summary of the method: as §1
[18] = tested on: Mycobacterium tuberculosis; experiment: Growth inhibition of Mycobacterium tuberculosis H37Rv exposed to plasma from BALB/c mouse treated with 20 mg/kg, po administered through carboxymethylcellulose vehicle as single oral dose per gavage after 4 hrs by Resazurin microtiter assay; type: functional; settings: read-out: GI; summary of the method: as §1

| Compound | MIC90 [1] [µM] | IC50 [2] [µM] | selectivity ratio [3] | logP [4] | also measured |
| --- | --- | --- | --- | --- | --- |
| Nc1cccc(C(=O)N/N=C/c2ccc3no[n+]([O-])c3c2)c1 | 17.8 (≈ 5.29 µg/mL) | 82.1 | 4.6 | 1.4 | – |
| Nc1ccc(C(=O)N/N=C/c2ccc3no[n+]([O-])c3c2)cc1 | 10.7 (≈ 3.17 µg/mL) | 841 | 78.9 | 1.2 | MIC90 [5]: > 10 µM; Activity [6]: inactive; Activity [7]: inactive; Activity [8]: inactive |
| N#Cc1c(-c2ccc(OC(F)(F)F)cc2)[n+]([O-])c2ccc(C3OCCO3)cc2[n+]1[O-] | 15.4 (≈ 6.46 µg/mL) | 66.8 | 4.3 | 2.2 | – |
| N#Cc1c(-c2ccc(F)cc2)[n+]([O-])c2ccc(C3OCCO3)cc2[n+]1[O-] | 24.3 (≈ 8.59 µg/mL) | 21.8 | 0.9 | 1.3 | – |
| N#Cc1c(-c2ccco2)[n+]([O-])c2ccc(C3OCCO3)cc2[n+]1[O-] | 5.2 (≈ 1.69 µg/mL) | 35.7 | 6.8 | 2 | – |
| NC(=O)c1c(COc2ccccc2/C=N/NC(=O)c2ccncc2)no[n+]1[O-] | 0.42 (≈ 0.161 µg/mL) | 854 | 2030 | 1.3 | MIC90 [5]: 7.72 µM (≈ 2.95 µg/mL) |
| O=C(N/N=C/c1ccc2no[n+]([O-])c2c1)c1ccc([N+](=O)[O-])cc1 | 5.29 (≈ 1.73 µg/mL) | – | – | 0.9 | Activity [6]: inactive; Activity [7]: inactive; Activity [8]: inactive |
| N#Cc1c(-c2ccccc2)[n+]([O-])c2ccc(/C=N/NC(=O)c3ccncc3)cc2[n+]1[O-] | 39.7 (≈ 16.3 µg/mL) | 21 | 0.5 | 1 | – |
| NNC(=O)c1ccncc1 [ISONIAZID] | 0.1 (≈ 0.0137 µg/mL) | – | – | – | MIC90 [5]: 1.11 µM (≈ 0.152 µg/mL) |
| Nc1ccccc1C(=O)N/N=C/c1ccc2no[n+]([O-])c2c1 | 12.3 (≈ 3.66 µg/mL) | 122 | 9.9 | 2 | – |
| NC(=O)c1c(COc2cccc(/C=N/NC(=O)c3ccncc3)c2)no[n+]1[O-] | 0.4 (≈ 0.153 µg/mL) | 1280 | 3200 | 1.3 | MIC90 [5]: 4.2 µM (≈ 1.61 µg/mL) |
| Cc1ccc(-c2c(C#N)[n+]([O-])c3cc(C4OCCO4)ccc3[n+]2[O-])cc1 | 16.5 (≈ 5.76 µg/mL) | 17.2 | 1.1 | 1.6 | – |
| O=C(N/N=C/c1ccc2no[n+]([O-])c2c1)c1ccccc1 | 8.3 (≈ 2.34 µg/mL) | 130 | 15.6 | 2.2 | – |
| COc1ccc(-c2c(C#N)[n+]([O-])c3cc(C4OCCO4)ccc3[n+]2[O-])cc1 | 12 (≈ 4.38 µg/mL) | 15 | 1.2 | 1.4 | – |
| O=C(N/N=C/c1ccc2no[n+]([O-])c2c1)c1ccccc1O | > 62 | – | – | 1.3 | – |
| N#Cc1c(-c2cccs2)[n+]([O-])c2ccc(C3OCCO3)cc2[n+]1[O-] | 12.1 (≈ 4.13 µg/mL) | 17.3 | 1.4 | 1.9 | – |
| N#Cc1c(-c2ccccc2)[n+]([O-])c2ccc(C3OCCO3)cc2[n+]1[O-] | 30.8 (≈ 10.3 µg/mL) | 31.9 | 0.9 | 0.7 | – |
| O=C(N/N=C/c1ccc2no[n+]([O-])c2c1)c1cccc(O)c1 | > 62 | – | – | 1.2 | – |
| CC(C)(C)c1ccc(C(=O)N/N=C/c2ccc3no[n+]([O-])c3c2)cc1 | 3.9 (≈ 1.32 µg/mL) | 25.2 | 6.3 | 3.8 | – |
| O=C(N/N=C/c1ccc2no[n+]([O-])c2c1)c1ccc(O)cc1 | > 62 | – | – | 1.2 | Activity [6]: inactive; Activity [7]: inactive; Activity [8]: inactive |
| N#Cc1c(-c2ccc(Cl)cc2)[n+]([O-])c2ccc(C3OCCO3)cc2[n+]1[O-] | 16.2 (≈ 5.99 µg/mL) | 12.6 | 0.8 | 1.8 | – |
| NC(=O)c1c(COc2ccc(/C=N/NC(=O)c3ccncc3)cc2)no[n+]1[O-] | 0.43 (≈ 0.164 µg/mL) | 1160 | 2700 | 1.3 | MIC90 [5]: 2.04 µM (≈ 0.78 µg/mL) |
| CO[C@H]1/C=C/O[C@@]2(C)Oc3c(C)c(O)c4c(O)c(c(/C=N/N5CCN(C)CC5)c(O)c4c3C2=O)NC(=O)/C(C)=C\C=C\[C@H](C)[C@H](O)[C@@H](C)[C@@H](O)[C@@H](C)[C@H](OC(C)=O)[C@@H]1C [RIFAMPIN] | – | – | – | – | MIC90 [9]: 0.05 µM (≈ 0.0411 µg/mL); inhibition in vivo at 20 mg/kg [10]: 91%; inhibition in vivo at 20 mg/kg [11]: 76.3%; inhibition in vivo at 20 mg/kg [12]: 63%; inhibition in vivo at 20 mg/kg [13]: 66.3%; MIC90 [14]: 0.02 µM (≈ 0.0165 µg/mL); inhibition in vivo at 20 mg/kg [15]: 73.7%; inhibition in vivo at 20 mg/kg [16]: 84%; inhibition in vivo at 20 mg/kg [17]: 62.3%; inhibition in vivo at 20 mg/kg [18]: 68% |
